The list is not random: actives were taken first. Their share in the collection is about 5.1%.
NF-kB expr up = NF-kB expression increase, human neuronal cells; NF-kB reporter expression; active compounds read high; fold change at 12.5 µM; 190,000 compounds, 1.6% hits; AID 1239; in the data active = fold change above about 3.3
APP 5'UTR act = activates APP 5'UTR luciferase reporter. SH-SY5Y APP 5'UTR luciferase reporter, luminescence; zero percent = DMSO vehicle wells. activation, % at 2 µM. 190,000 compounds, 1% hits;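 active = activation above a set limit, based on mean plus 3 SD of controls, cut at about 140% in these data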
STAT1 inh = STAT1 signaling inhibition. NIH 3T3 STAT1-luciferase reporter, IFN-gamma, luminescence. inhibition, % at 5.5 µM. 200,000 compounds, 0.35% hits;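 active = inhibition above a set limit, the mean inhibition across all tested compounds plus 3 SD, cut at about 34% in these data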;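 note: 0% = IFN-gamma with DMSO and 100% = IFN-gamma with 300 µM nifuroxazide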
STAT1 act-1 = increases IFN-gamma driven STAT1 reporter signal; 200,000 compounds, 2.6% hits; NIH 3T3 STAT1-luciferase reporter, luminescence; 100% = IFN-gamma alone, no compound; activation (% of control), % at 5.5 µM; AID 932;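 active = activation above the screen-wide mean activation plus 3 SD, cut at about 130% in these data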;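 note: raw ratio to IFN-gamma control signal so 100% means no change and 0% no light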
STAT3 blocker = STAT3 signaling inhibition. U3A cells, IL-6 STAT3-luciferase reporter, luminescence; host cell line lacks STAT1. inhibition, % at 5.5 µM. 190,000 compounds, 0.89% hits. AID 862;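 active = inhibition above the mean inhibition across all screened compounds plus 3 SD, cut at about 44% in these data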;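 note: 0% = DMSO only wells and 100% = 100 µM nifuroxazide control wells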
STAT3 act-1 = increases IL-6 driven STAT3 reporter signal; activation (% of control), % at 5.6 µM; 190,000 compounds, 0.91% hits; U3A cells, IL-6 STAT3-luciferase reporter, luminescence; 100% = signal with IL-6 EC80 alone;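 active = activation above the screen-wide mean of compound activation plus 3 SD, cut at about 130% in these data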;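 note: 0% = background luminescence of wells with medium and substrate only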
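Material: human STAT1-deficient U3A cells with stable STAT3-luciferase reporter / Probe or stimulus: IL-6 stimulus at 33 ng/mL final / Schedule: 1 h compound pre-exposure, 6 h IL-6 stimulation, 37 °C / Technique: luminescence / Read-out basis: percent of IL-6-only median luminescence / Control set: IL-6-only high control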
STAT3 act-2 = STAT3 activation, confirmation assay. 1,200 compounds, 64% hits. shares compounds with STAT3 act-1. potentiation (% of control), % at 5.7 µM. U3A STAT3-luciferase reporter, IL-6 potentiation, luminescence; U3A cells lack STAT1; 100 means same as IL-6 alone;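 active = percent activation of the STAT3 luciferase reporter above a set limit taken from the earlier primary screen, cut at about 130% in these data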;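 note: 0% = background signal of medium plus substrate and 100% = median of IL-6 with DMSO wells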
NFkB act STAT3ct = activates NF-kappaB, counter-screen to STAT3 activators; AID 1309; shares compounds with STAT3 act-1; human cells, NF-kappaB reporter activation; 1,200 compounds, 11% hits; activation (% of control), % at 5.7 µM; in the data active = activation above about 120%;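 note: reporter induced by TNF-alpha stimulation; 100% = median of stimulated DMSO wells and 0% = no signal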
STAT1 act-2 = activates STAT1, counter-screen to STAT3 activators. shares compounds with STAT3 act-1. NIH 3T3 STAT1-luciferase reporter, IFN-gamma, luminescence. activation (% of control), % at 5.7 µM. 1,200 compounds, 13% hits. AID 1318;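 active = activation above the solvent-only control well mean plus 3 SD, set per screening run, cut at about 120% in these data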;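 note: 100% = IFN-gamma with DMSO median signal so 100% means no change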
An asterisk follows results filed as active; nt = no result given.

SMILES | NF-kB expr up | APP 5'UTR act | STAT1 inh | STAT1 act-1 | STAT3 blocker | STAT3 act-1 | STAT3 act-2 | NFkB act STAT3ct | STAT1 act-2
CNc1ccc(C2(O)C(=O)c3ccccc3C2=O)cc1 | 1 | -4 | -6 | 105 | 1 | 103 | nt | nt | nt
Cc1ccsc1/C=N/NC(=O)c1c[nH]c2ccccc12 | 2.5 | 70 | -28 | 126 | -22 | 127 | nt | nt | nt
O=C(CCc1nnc(Cc2ccc3c(c2)OCO3)o1)NCc1nc2ccccc2s1 | 0.95 | 12 | -12 | 111 | -49 | 149* | 142* | 105 | 93
COc1ccccc1/C=C/C=N/NC(=O)c1cnccn1 | 1.7 | 14 | -22 | 118 | 12 | 92 | nt | nt | nt
CN(C)CCNC(=O)c1sc2cccc(F)c2c1Cl | 1.3 | -18 | -4 | 103 | 13 | 95 | nt | nt | nt
COc1ccc(C(C[N+](=O)[O-])c2c(C)[nH]c3ccccc23)cc1OC (stereo not drawn) | 1.1 | 0 | 15 | 86 | -48 | 138* | 111 | 102 | 95
O=C(CC(Nc1cccc(Cl)c1Cl)C(=O)O)c1ccccc1 (stereo not drawn) | 0.97 | -14 | -5 | 103 | -47 | 140* | 149* | 107 | 115
CC1S/C(=C(\C#N)C(=O)NCc2ccco2)N(Cc2ccco2)C1=O (stereo not drawn) | 0.97 | -11 | 10 | 92 | -46 | 142* | 130 | 104 | 95
O=C1CCC(=O)N1CC(=O)N(c1ccccc1)c1ccccc1 | 1.7 | -13 | 7 | 92 | 4 | 99 | nt | nt | nt
CC(C)(C)C1CCc2onc(C(=O)NC3CCCC3)c2C1 (stereo not drawn) | 1 | -1 | -2 | 101 | 18 | 88 | nt | nt | nt
c1ccc2cc(-c3cc4ccccn4c3)ccc2c1 | 1.2 | 7 | -21 | 120 | -81 | 177* | 94 | 102 | 103
CCOC(=O)c1[nH]c(=O)[nH]c1CN(Cc1ccco1)Cc1[nH]c(=O)[nH]c1C(=O)OCC | 1.1 | 3 | -8 | 107 | 1 | 110 | nt | nt | nt
O=c1c2ccccc2nc(/C=C/c2c[nH]c3ccccc23)n1CCO | 0.58 | 76 | -18 | 115 | -38 | 136* | 136* | 117 | 126*
CCNC(=O)N1CCCC(C(=O)c2ccc(OC)c(OC)c2)C1 (stereo not drawn) | 0.99 | 11 | -1 | 99 | 11 | 94 | nt | nt | nt
C=CCNC(=S)Nc1ccc(OC)c(S(=O)(=O)N2CCOCC2)c1 | 1.2 | -19 | 3 | 98 | 6 | 96 | nt | nt | nt
O=C(CSc1ncc(-c2ccccc2)n1C1CCCC1)N1CCc2ccccc21 | 1 | 10 | 2 | 98 | -48 | 141* | 123 | 108 | 95
C/C(=N\NC(=O)c1ccc(Br)cc1)c1cccc(NC(=O)c2cccnc2)c1 | 0.96 | 15 | -13 | 110 | 7 | 103 | nt | nt | nt
CCOC(=O)CSc1nc(=O)n2cc(C)ccc2n1 | 1.1 | -5 | -14 | 113 | -1 | 102 | nt | nt | nt
CNC(=O)c1ccsc1NC(=O)c1sc2ccccc2c1Cl | 1.1 | 47 | -27 | 124 | -4 | 103 | nt | nt | nt
CC1C(=O)N(c2ccc(S(=O)(=O)N(C)C)cc2)C1(/C=C/c1ccccc1)C(=O)NC1CCCC1 (stereo not drawn) | 1 | 8 | -15 | 113 | -4 | 103 | nt | nt | nt
O=C(COC(=O)CN1C(=O)C2CCCCC2C1=O)Nc1cc(S(=O)(=O)N2CCOCC2)ccc1Cl (stereo not drawn) | 1.1 | -14 | -5 | 104 | -1 | 102 | nt | nt | nt
O=C(Cc1cnc2ncnn2c1)N1CCc2c([nH]c3ccccc23)C1c1ccccc1F (stereo not drawn) | 1.8 | 31 | 8 | 91 | -49 | 144* | 140* | 104 | 102
O=C(Nc1ccccn1)c1ccc2ccccc2n1 | 5.9* | 141* | -12 | 111 | -50 | 147* | 180* | 128* | 164*
N#CCC(=O)Nc1ccc(C(=O)NCc2ccccn2)cc1 | 1.2 | 30 | -8 | 108 | 8 | 98 | nt | nt | nt
c1ccc(-c2nc(CSc3nnc(-c4cccs4)o3)cs2)cc1 | 1.1 | 11 | -6 | 106 | -67 | 161* | 168* | 112 | 121*
SMILES | NF-kB expr up | APP 5'UTR act | STAT1 inh | STAT1 act-1 | STAT3 blocker | STAT3 act-1 | STAT3 act-2 | NFkB act STAT3ct | STAT1 act-2
Cc1ccc(NC(=O)COC(=O)Cn2cnc3c2c(=O)n(C)c(=O)n3C)c(Cl)c1 | 1.1 | 5 | 2 | 97 | 10 | 97 | nt | nt | nt
Nc1nnc(-c2ccccc2[N+](=O)[O-])o1 | 1 | 14 | -12 | 109 | 8 | 96 | nt | nt | nt
O=C(Nc1cccc(F)c1)c1c(O)c2cccc3c2n(c1=O)CCC3 | 1.1 | 6 | 4 | 97 | -46 | 142* | 143* | 98 | 93
COC(=O)/C(C#N)=C/c1ccc(OC(=O)c2ccccn2)cc1 | 1.4 | 19 | -13 | 113 | -5 | 103 | nt | nt | nt
CCOC(=O)C1=C(C)NC(C)=C(C(=O)OCC)C1C(=O)OCC(=O)N(CC)C1CCS(=O)(=O)C1 (stereo not drawn) | 1.2 | 7 | 4 | 95 | 8 | 96 | nt | nt | nt
COc1ccccc1/C=N/N(C(C)=O)c1nc(-c2ccc(F)cc2)cs1 | 2.2 | 24 | -21 | 119 | -110 | 194* | 185* | 126* | 150*
CCC(=O)N(Cc1cc(=O)[nH]c2ccccc12)c1cccc(C)c1 | 1 | 12 | -3 | 103 | -48 | 142* | 124 | 101 | 96
Cc1ccnc(NC(=O)CCC(=O)N(CC(=O)NCc2ccccc2)c2ccc3c(c2)OCO3)c1 | 1.2 | -1 | 3 | 97 | -58 | 149* | 144* | 114 | 98
O=C(N/N=C/c1ccncc1)C1C2CCCCCCC21 (stereo not drawn) | 1.2 | -16 | -6 | 105 | 1 | 102 | nt | nt | nt
Oc1ccccc1-c1cc(-c2ccccc2)no1 | 12* | 255* | -9 | 108 | -63 | 162* | 175* | 124* | 100
CCC(=O)Nc1cccc(C(=O)/C=C/c2cccs2)c1 | 2.6 | 46 | -2 | 102 | 21 | 89 | nt | nt | nt
CC(=O)Nc1ccc(NC(=O)/C=C/c2ccccc2)cc1 | 1 | 32 | -14 | 112 | 24 | 87 | nt | nt | nt
CC(C)c1ccc(C(N)=S)cc1 | 1.1 | 1 | -10 | 111 | 5 | 100 | nt | nt | nt
COc1cc(C(=O)N/N=C(\C)Cc2ccccc2)cc(OC)c1OC | 2.6 | -94 | -5 | 104 | -56 | 143* | 95 | 110 | 97

Assay outcomes from PubChem BioAssay.
